Assay results published in ChEMBL document CHEMBL1144107, “Novel and known constituents from Buddleja species and their activity against leukocyte eicosanoid generation” (J Nat Prod, 1999).

Legend:
[1] = target: T1, Polyunsaturated fatty acid 5-lipoxygenase (Rattus norvegicus) (UniProt P12527); test: Inhibition of 5-lipoxygenase in Wistar rat peritoneal leukocytes at 50 ug/mL; format: cell-based
T1 sequence (whole entry): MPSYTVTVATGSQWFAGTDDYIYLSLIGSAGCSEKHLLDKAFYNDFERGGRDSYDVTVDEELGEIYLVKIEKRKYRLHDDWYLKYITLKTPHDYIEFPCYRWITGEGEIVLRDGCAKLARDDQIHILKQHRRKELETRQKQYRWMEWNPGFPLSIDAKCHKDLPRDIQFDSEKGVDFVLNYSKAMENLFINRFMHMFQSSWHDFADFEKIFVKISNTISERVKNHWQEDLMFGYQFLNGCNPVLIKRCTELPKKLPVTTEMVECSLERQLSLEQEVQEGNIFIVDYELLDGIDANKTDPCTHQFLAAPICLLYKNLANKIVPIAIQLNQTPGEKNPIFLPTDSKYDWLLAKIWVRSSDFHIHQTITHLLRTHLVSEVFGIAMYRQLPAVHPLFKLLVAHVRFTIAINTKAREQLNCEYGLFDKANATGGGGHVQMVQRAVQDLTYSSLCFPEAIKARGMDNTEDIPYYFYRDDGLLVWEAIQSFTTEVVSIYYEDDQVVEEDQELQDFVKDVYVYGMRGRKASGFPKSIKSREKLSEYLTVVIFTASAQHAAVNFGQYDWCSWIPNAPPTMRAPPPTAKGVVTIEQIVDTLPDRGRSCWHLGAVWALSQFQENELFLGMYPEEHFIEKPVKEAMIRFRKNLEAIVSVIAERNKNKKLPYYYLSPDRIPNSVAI
Method in brief: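 Leukocytes (~85% PMNs) were elicited in male Wistar rats (200-300 g) with ip 6% oyster glycogen and harvested 16-20 h later. Cells at 2.5 × 10^6/mL in complete HBSS were tested in triplicate, preincubated with the sample (in DMSO, or CHCl3 evaporated) for 10 min at 37 °C, then given A23187 for 10 min. Supernatant LTB4 was measured by RIA (3H-LTB4 tracer, rabbit antiserum, 18 h, 4 °C).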

Rattus norvegicus = organism: Rattus norvegicus; test: Inhibition of cyclooxygenase in Wistar rat peritoneal leukocytes at 50 ug/mL; format: cell-based
Method in brief: (§1)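 Peritoneal leukocytes (~85% PMNs) came from male Wistar rats (200-300 g) 16-20 h after ip 6% oyster glycogen and were used at 2.5 × 10^6 cells/mL in complete HBSS. The COX readout was supernatant TXB2 by radioimmunoassay (3H-TXB2 tracer, rabbit antiserum, 4 °C, 18 h).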

[2] = Inhibition of cyclooxygenase in Wistar rat peritoneal leukocytes; format: cell-based; method in brief: as §1
[3] = target: T2, Polyunsaturated fatty acid 5-lipoxygenase (Rattus norvegicus, UniProt P12527); test: Inhibition of 5-lipoxygenase in Wistar rat peritoneal leukocytes; format: cell-based
T2 sequence (P12527 whole entry): T1 sequence (whole entry)
Method in brief: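 Male Wistar rat peritoneal leukocytes (~85% PMNs) elicited by ip 6% oyster glycogen, harvested 16-20 h later, and resuspended at 2.5 × 10^6 cells/mL in HBSS with 1.26 mM Ca2+ and 0.9 mM Mg2+. Triplicates were preincubated 10 min at 37 °C with the test agent, then stimulated 10 min with calcium ionophore A23187. Supernatant LTB4 was measured by radioimmunoassay using a 3H-LTB4 tracer and rabbit antiserum (4 °C, 18 h).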

[4] = Cell viability of Wistar rat peritoneal leukocytes by trypan blue exclusion method; format: cell-based, Leukocyte; conditions: read-out: Activity

| SMILES | inhibition [1] [%] | inhibition (Rattus norvegicus) [%] | IC50 [2] [µM] | IC50 [3] [µM] | viability [4] [%] |
| --- | --- | --- | --- | --- | --- |
| CCC(OC)(c1cccc(OCc2ccc3ccccc3c2)c1)c1nccs1 (centres undefined) | 100 | 0 | – | – | – |
| O=C(O)c1ccc(OCCn2ccnc2)cc1 | 0 | 89.6 | – | – | – |
| C/C1=C\CC(C)(C)/C=C/C(=O)/C(C)=C/CC1 | 0 | 0 | – | – | – |
| C=C1CC/C=C(\C)C(=O)[C@H](O)[C@@H]2[C@@H]1CC2(C)C [BUDDLEDIN B] | 49.3 | 47.9 | > 200 | > 200 | – |
| C[C@@H]1O[C@@H](O[C@@H]2[C@@H](O)[C@H](OCCc3ccc(O)c(O)c3)O[C@H](CO[C@@H]3OC[C@H](O)[C@H](O)[C@H]3O)[C@H]2OC(=O)/C=C/c2ccc(O)c(O)c2)[C@H](O)[C@H](O)[C@H]1O | 0 | 0 | – | – | – |
| COc1ccc2c(c1)c(CC(=O)O)c(C)n2C(=O)c1ccc(Cl)cc1 | 0 | 100 | – | – | – |
| COc1ccc(-c2cc(=O)c3c(O)cc(O)cc3o2)cc1 [ACACETIN] | 77.6 | 69.5 | 77.5 | 123 | – |
| C[C@@H]1O[C@@H](O[C@@H]2[C@@H](O)[C@H](OCCc3ccc(O)c(O)c3)O[C@H](CO)[C@H]2OC(=O)/C=C/c2ccc(O)c(O)c2)[C@H](O)[C@H](O)[C@H]1O | 0 | 0 | – | – | – |
| C[C@H]1O[C@H](O[C@@H]2[C@@H](O)[C@H](OCCc3ccc(O)c(O)c3)O[C@H](CO[C@H]3O[C@@H](CO)[C@H](O)[C@@H](O)[C@@H]3O)[C@H]2OC(=O)/C=C/c2ccc(O)c(O)c2)[C@@H](O)[C@@H](O)[C@@H]1O | 0 | 0 | – | – | – |
| COC(CO[C@@H]1O[C@H](CO)[C@@H](OC(=O)/C=C/c2ccc(O)c(O)c2)[C@H](O[C@@H]2O[C@@H](C)[C@H](O)[C@@H](O)[C@H]2O)[C@H]1O)c1ccc(O)c(O)c1 (some centres undefined) | 0 | 0 | – | – | – |
| C=C1CCC[C@H](C)C(=O)[C@H](OC(C)=O)[C@@H]2[C@@H]1CC2(C)C | 0 | 0 | – | – | – |
| CC(/C=C/C=C(\C)C(=O)O)=C\C=C\C=C(C)\C=C\C=C(/C)C(=O)O[C@H]1O[C@H](CO[C@@H]2O[C@H](CO)[C@@H](O)[C@H](O)[C@H]2O)[C@@H](O)[C@H](O)[C@H]1O [CROCETIN MONOGENTIBIOSYL ESTER] | 0 | 85.1 | 28.2 | – | – |
| Cc1cc(-c2ccc(/N=N/c3c(S(=O)(=O)O)cc4cc(S(=O)(=O)O)cc(N)c4c3O)c(C)c2)ccc1/N=N/c1c(S(=O)(=O)O)cc2cc(S(=O)(=O)O)cc(N)c2c1O [TRYPAN BLUE] | – | – | – | – | 95 |
| O=C(/C=C/c1ccc(O)c(O)c1)O[C@H]1[C@H](O)[C@@H](O)[C@H](OCCc2ccc(O)c(O)c2)O[C@@H]1CO | 0 | 0 | – | – | – |
| C=C1CC/C=C(\C)C(=O)[C@H](OC(C)=O)[C@@H]2[C@@H]1CC2(C)C [BUDDLEDIN A] | 98 | 89.3 | 13.7 | 50.4 | – |
| C[C@H]1O[C@H](O[C@@H]2[C@@H](O)[C@H](OCCc3ccc(O)c(O)c3)O[C@H](CO[C@H]3OCC(O)(CO)[C@@H]3O)[C@H]2OC(=O)/C=C/c2ccc(O)c(O)c2)[C@@H](O)[C@@H](O)[C@@H]1O (some centres undefined) | 0 | 0 | – | – | – |
| CCn1c(=O)ccc2cc(COc3cc(F)cc(C4(OC)CCOCC4)c3)ccc21 | 100 | 47.8 | – | – | – |
| C=C1CC/C=C(\C)C(=O)C[C@@H]2[C@@H]1CC2(C)C [BUDDLEDIN C] | 16.4 | 9.5 | > 200 | > 200 | – |
